Screening data as filed in PubChem BioAssay.
In the library only some 2.8% were active in any assay of this set; here they are far more common.
EP2 antag – human EP2 receptor antagonists, primary screen, TR-FRET cAMP, C6 glioma cells; AID 1422, 2008; C6 glioma cells expressing human EP2; cells stimulated with saturating PGE2; Prostaglandin E2 receptor EP2 subtype (Homo sapiens), P43116; inhibition, % at 25 µM; 0.52% of 260,000 active;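 active means percent inhibition above 40 after rounding to a whole number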;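 further: rat C6 glioma host cells with rolipram phosphodiesterase inhibitor present; the protocol text gives 20 µM as final concentration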
NPY Y1 blocker – NPY-Y1 receptor antagonists, primary screen, cell-based; AID 1040, 2008; Neuropeptide Y receptor type 1 (Homo sapiens), P25929; 1% of 200,000 active; HEK293-CNG Y1 cells, membrane potential fluorescence; NPY at EC95, then isoproterenol; inhibition, % at 3.6 µM;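 active means inhibition above the campaign mean inhibition of all tested compounds plus 3 SD, cut at about 20% in these data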
Target sequence (P25929 whole entry, looked up): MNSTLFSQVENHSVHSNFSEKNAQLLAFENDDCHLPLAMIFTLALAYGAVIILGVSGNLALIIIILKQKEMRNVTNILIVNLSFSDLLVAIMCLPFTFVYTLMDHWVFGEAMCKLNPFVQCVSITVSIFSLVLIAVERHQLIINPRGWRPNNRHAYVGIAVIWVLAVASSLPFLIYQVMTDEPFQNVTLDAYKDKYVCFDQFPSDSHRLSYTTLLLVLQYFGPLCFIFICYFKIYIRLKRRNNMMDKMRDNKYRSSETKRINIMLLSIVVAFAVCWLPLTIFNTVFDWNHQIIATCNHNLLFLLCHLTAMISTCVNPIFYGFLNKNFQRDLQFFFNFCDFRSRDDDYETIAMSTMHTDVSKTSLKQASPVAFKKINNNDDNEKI
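Material: HEK293 cells co-expressing NPY Y1 receptor and cyclic-nucleotide gated channel. Timing: compound incubation 1 h at room temperature, readout 45 min post-stimulation. Signal: fluorescence, membrane potential probe.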
NPY-Y2 PAM-ag – NPY-Y2 potentiators or agonists, primary screen, cell-based; AID 1359, 2008; activation, % at 3.6 µM; cells expressing NPY-Y2, potentiator/agonist read-out; 0.45% of 220,000 active; in the data active means activation above about 27%;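 further: cells stimulated with NPY near EC25 plus isoproterenol at EC100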
NPY-Y1 PAM-ag – NPY-Y1 receptor potentiators or agonists, primary screen, cell-based; Neuropeptide Y receptor type 1 (Homo sapiens), P25929; NPY-Y1 expressing cells, potentiator/agonist activation; activation, % at 3.6 µM; 0.37% of 220,000 active; AID 1304, 2008; in the data active means activation above about 33%, passing the limit was not always enough;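 further: cells stimulated with NPY at EC10 then isoproterenol at EC100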
EP2 modulator – EP2 receptor modulators, cAMP readout, primary screen, cell-based, HTRF cAMP, PGE2 stimulation; AID 940, 2007; EP2-expressing cells, cAMP HTRF FRET, PGE2 co-stimulation; Prostaglandin E2 receptor EP2 subtype (Homo sapiens), P43116; induction, % at 25 µM; 0.83% of 260,000 active;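 active means compounds whose cAMP rise, as percent of the full-agonist control response, exceeds 60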;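 further: rat C6 glioma line stably carrying human EP2 under a CMV promoter; the protocol text gives 20 µM as final concentration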
NPY-Y2 antag – NPY-Y2 receptor antagonists, primary screen, cell-based; Neuropeptide Y receptor type 2 (Homo sapiens), P49146; NPY-Y2 expressing cells, antagonist mode; inhibition, % at 2.7 µM; 0.99% of 140,000 active; in the data active means inhibition above about 17%
EP2 confirm – cAMP induction in EP2, EP4, beta2-AR and parental cells, confirmation, counter-screen for EP2 modulator project, cell-based, five parallel assays, C6 glioma, HEK293. calls only at 20 µM (by protocol). 47% of 1,300 active. shares compounds with EP2 modulator. cAMP HTRF induction; plus low (about EC15) PGE2 agonist;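 active means cAMP induction above 50% in the main assay while under 30% in all four parallel counter assays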;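 further: rat C6 glioma cells stably expressing human EP2 receptor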
Large screens that a line does not name were inactive (follow-up assays come after a bar, where shown).

CCOC(=O)C1=C(C)N(C)C(C)=C(C(=O)OCC)C1c1ccccc1	EP2 modulator 67 | EP2 confirm active
O=C(CSc1nc2ccccc2o1)Nc1ccccc1N1CCCCCC1	EP2 modulator 70.8 | EP2 confirm active
CC(O)c1ccc(NC(=O)c2cc3n(n2)C(C(F)(F)F)CC(c2ccco2)N3)cc1 (stereo not drawn)	none (no result: NPY Y1 blocker, NPY-Y2 PAM-ag, NPY-Y1 PAM-ag, NPY-Y2 antag)
Cc1ccccc1S(=O)(=O)c1c(C)cc(C)n(C(C)C)c1=O	EP2 modulator 71 | EP2 confirm active
CCN(CC)S(=O)(=O)c1c(OC)cc(C)c(Cl)c1C	EP2 modulator 66 (no result: NPY-Y2 antag) | EP2 confirm inactive
Cc1cc(NC(=O)CSc2nnc3n(CC(=O)N4CCCC4)c4ccccc4n23)no1	none (no result: NPY Y1 blocker, NPY-Y2 PAM-ag, NPY-Y1 PAM-ag, NPY-Y2 antag)
c1csc(-c2nc3c4ccccc4c4ccccc4c3[nH]2)c1	none
O=C(CSc1nnc(C2CC2)n1CC1CCCO1)N1CCc2ccccc21 (stereo not drawn)	none (no result: NPY Y1 blocker, NPY-Y2 PAM-ag, NPY-Y1 PAM-ag, NPY-Y2 antag)
CCOC(=O)c1ccccc1NC(=O)C1COc2ccccc2O1 (stereo not drawn)	EP2 modulator 71.7 | EP2 confirm active
CCc1nn(CC(=O)NCCc2ccc(F)cc2)c(=O)c2cc3sccc3n12	none (no result: EP2 antag, NPY Y1 blocker, NPY-Y2 PAM-ag, NPY-Y1 PAM-ag, NPY-Y2 antag)
Cc1cccc(OCC(=O)Nc2cccc(-c3nnc(-c4ccccc4)o3)c2)c1C	none
Cc1ccc2nc(NC(=O)Cc3cccs3)sc2c1	none
Cc1cc(Oc2ccccc2F)nc(NCc2ccccc2)n1	NPY Y1 blocker 25.7, EP2 modulator 65.8, NPY-Y2 antag 24.4 (no result: EP2 antag) | EP2 confirm active
CCCCOc1ccccc1C1C(C(=O)OC)=C(C)N(C)C(C)=C1C(=O)OC	EP2 modulator 94 | EP2 confirm active
CCOC(=O)c1c(-c2ccc(C)cc2)csc1NC(=O)CCN1CCOCC1	EP2 modulator 90 | EP2 confirm active
CCOc1cc(/C=C/C2C=C(C(F)(F)F)NC(=O)N2)ccc1OC (stereo not drawn)	none (no result: NPY Y1 blocker, NPY-Y2 PAM-ag, NPY-Y1 PAM-ag, NPY-Y2 antag)
O=C(c1ccco1)N(CC1CCCO1)c1nc(-c2ccccc2)cs1 (stereo not drawn)	EP2 modulator 66 | EP2 confirm inactive
Cc1ccc(Nc2nc(CSc3nnc(-c4ccccc4C)n3C)cs2)cc1	EP2 modulator 70.8 | EP2 confirm active
N#Cc1sc2nc(C3CC3)cc(-c3ccccc3)c2c1N	EP2 modulator 83 | EP2 confirm active
Cc1c(C(=O)NCc2ccccc2)oc2ccccc12	none (no result: NPY Y1 blocker, NPY-Y2 PAM-ag, NPY-Y1 PAM-ag, NPY-Y2 antag)
CCOC(=O)c1c(-c2ccc(C)cc2)csc1NC(=O)c1ccc(N2C(=O)CCC2=O)cc1	EP2 modulator 70 | EP2 confirm inactive
COc1ccc(CNc2oc(-c3cccc4ccccc34)nc2C#N)cc1	none
COc1ccc(-n2c(=S)[nH]c3c(oc4ccccc43)c2=O)cc1	EP2 modulator 68.0 | EP2 confirm inactive
COc1ccc(C(=O)c2coc3ccc(O)c(CN4CCOCC4)c23)cc1	none
Cc1cccc(OCc2n[nH]c(=S)n2Cc2ccccc2)c1	none (no result: NPY-Y2 antag) | EP2 confirm inactive
CC(C)Oc1ccc(C(=O)NC(=S)Nc2cccnc2)cc1	none (no result: NPY Y1 blocker, NPY-Y2 PAM-ag, NPY-Y1 PAM-ag, NPY-Y2 antag)
O=C(Cn1ncc2ccccc2c1=O)N1CCC(n2nnc(-c3ccccc3)n2)CC1	none (no result: EP2 antag, NPY Y1 blocker, NPY-Y2 PAM-ag, NPY-Y1 PAM-ag, NPY-Y2 antag)
CCCOc1ccc(C2C3=C(CCCC3=O)NC3=C2C(=O)CCC3)cc1OCC	none (no result: NPY Y1 blocker, NPY-Y2 PAM-ag, NPY-Y1 PAM-ag, NPY-Y2 antag)
CCCn1ncc(CN(Cc2ccccc2OC)CC2CCCO2)c1C (stereo not drawn)	none (no result: NPY Y1 blocker, NPY-Y2 PAM-ag, NPY-Y1 PAM-ag, NPY-Y2 antag)
N#CCSc1nnc(-c2ccccc2Cl)o1	none (no result: NPY Y1 blocker, NPY-Y2 PAM-ag, NPY-Y1 PAM-ag, NPY-Y2 antag)
Cc1cccc2cc(CN(CCc3ccccc3)C(=O)c3cccs3)c3nnnn3c12	none (no result: NPY Y1 blocker, NPY-Y2 PAM-ag, NPY-Y1 PAM-ag, NPY-Y2 antag)
